The target of data set [1] is T1, Cystic fibrosis transmembrane conductance regulator (Homo sapiens, UniProt P13569). Briefly: Activation of human CFTR expressed in FRT cells co-expressing YFP assessed as increase in forskolin-stimulated iodide influx at 10 uM measured after 10 mins for 2 to 12 sec by fluorescence assay. The class given is cell-based. An outline of the steps: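 FRT cells stably coexpressing human wild-type CFTR and YFP-H148Q halide sensor; PBS wash, then 10 min with compound in PBS containing 125 nM forskolin. Plate reader: 2 s baseline, then 12 s after rapid iodide-containing solution addition; initial iodide influx rate taken as linear measure of channel function.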
Target sequence in this assay (P13569 whole entry, looked up): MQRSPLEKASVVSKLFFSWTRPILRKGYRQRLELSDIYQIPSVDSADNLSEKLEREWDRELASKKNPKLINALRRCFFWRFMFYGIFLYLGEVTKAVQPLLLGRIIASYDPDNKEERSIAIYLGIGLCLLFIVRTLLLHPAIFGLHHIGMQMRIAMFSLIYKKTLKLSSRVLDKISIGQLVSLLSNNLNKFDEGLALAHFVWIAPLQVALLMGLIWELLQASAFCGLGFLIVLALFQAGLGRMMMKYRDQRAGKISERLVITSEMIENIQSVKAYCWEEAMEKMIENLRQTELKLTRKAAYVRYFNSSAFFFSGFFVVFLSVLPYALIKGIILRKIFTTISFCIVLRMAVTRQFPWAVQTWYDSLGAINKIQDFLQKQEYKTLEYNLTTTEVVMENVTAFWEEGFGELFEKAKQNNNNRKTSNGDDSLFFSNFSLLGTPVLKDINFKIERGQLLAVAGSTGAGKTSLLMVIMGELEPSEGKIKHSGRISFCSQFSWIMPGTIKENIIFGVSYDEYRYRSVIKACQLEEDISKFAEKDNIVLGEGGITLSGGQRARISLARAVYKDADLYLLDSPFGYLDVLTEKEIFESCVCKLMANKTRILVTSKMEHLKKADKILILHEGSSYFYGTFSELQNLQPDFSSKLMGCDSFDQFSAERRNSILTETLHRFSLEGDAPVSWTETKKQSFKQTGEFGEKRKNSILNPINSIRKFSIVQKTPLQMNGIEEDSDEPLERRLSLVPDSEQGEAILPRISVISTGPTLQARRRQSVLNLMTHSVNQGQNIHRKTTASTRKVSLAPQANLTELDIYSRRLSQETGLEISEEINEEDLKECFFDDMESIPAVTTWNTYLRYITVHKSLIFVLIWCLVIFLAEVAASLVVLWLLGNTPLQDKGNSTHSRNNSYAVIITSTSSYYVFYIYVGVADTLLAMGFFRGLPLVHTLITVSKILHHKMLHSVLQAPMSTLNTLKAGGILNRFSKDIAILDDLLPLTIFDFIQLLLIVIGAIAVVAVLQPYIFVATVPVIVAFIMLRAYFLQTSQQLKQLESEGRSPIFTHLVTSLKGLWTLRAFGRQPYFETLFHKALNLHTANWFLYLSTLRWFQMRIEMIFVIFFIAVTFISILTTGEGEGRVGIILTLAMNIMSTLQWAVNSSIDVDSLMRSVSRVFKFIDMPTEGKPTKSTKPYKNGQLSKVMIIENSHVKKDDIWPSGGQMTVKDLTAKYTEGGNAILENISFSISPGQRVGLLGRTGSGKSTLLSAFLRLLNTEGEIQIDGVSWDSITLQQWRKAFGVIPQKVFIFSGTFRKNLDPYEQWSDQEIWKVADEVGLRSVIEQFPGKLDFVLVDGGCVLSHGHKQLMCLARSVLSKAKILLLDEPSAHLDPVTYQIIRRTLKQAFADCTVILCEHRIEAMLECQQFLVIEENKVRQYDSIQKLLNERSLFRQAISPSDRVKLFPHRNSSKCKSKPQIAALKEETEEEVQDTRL

The target of data set [2] is T1, Cystic fibrosis transmembrane conductance regulator. Briefly: Activation of human CFTR expressed in FRT cells co-expressing YFP assessed as increase in forskolin-stimulated iodide influx measured after 10 mins for 2 to 12 sec by fluorescence assay. The class given is cell-based.
Target sequence in this assay (P13569 whole entry): as the sequence (P13569 whole entry, looked up) above
A short description of data set [3]: Metabolic stability in rat hepatic microsomes assessed as parent compound remaining at 5 uM after 60 mins in presence of NADPH by LC-MS analysis. The class given is ADME, Microsome. The note with it: liver microsomes, read-out: Stability. An outline of the steps: (§1)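 Compound at 5 μM incubated at 37 °C with rat liver microsomes (1 mg/mL) in potassium phosphate buffer with 1 mM NADPH; quenched with ice-cold EtOAc, centrifuged, supernatant analysed by LC/MS (C18, water/acetonitrile with 0.1% formic acid gradient, UV 254 nm) for parent remaining; mean ± SEM, n = 3.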
Background: Liver microsomes are vesicles of endoplasmic reticulum, rich in cytochrome P450 enzymes.

Data set [4] has as its system Mus musculus. Briefly: Induction of tear secretion in mouse at 250 pmol administered as single topical dose up to 8 hrs by phenol red thread test. It counts as functional. An outline of the steps: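 Mice 8–12 weeks (25–35 g); single ocular dose of 250 pmol (100 μM) in 2.5 μL vehicle (0.3% CMC in Ringer's), both eyes treated identically, vehicle control. Tear volume by phenol red thread, 10 s in lateral canthus under isoflurane, before and at set times after dosing. 5 mice, 10 eyes per condition; two-way ANOVA with Dunnett test.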

A short description of data set [5]: Metabolic stability in rat hepatic microsomes assessed as parent compound remaining at 5 uM after 15 mins in presence of NADPH by LC-MS analysis. It counts as ADME, Microsome. The note with it: liver microsomes, read-out: Stability. An outline of the steps: as §1

The text below walks through data of ChEMBL document CHEMBL3997791, “Nanomolar-Potency Aminophenyl-1,3,5-triazine Activators of the Cystic Fibrosis Transmembrane Conductance Regulator (CFTR) Chloride Channel for Prosecretory Therapy of Dry Eye Diseases” (J Med Chem, 2017).

Each structure is given as a SMILES string. The source made the active and inactive calls. The rule behind the calls is not given here.

For the compound `CNc1nc(Nc2ccc(OC(F)(F)Cl)cc2)nc(OCC(F)(F)F)n1`, in data set [1], the result was inactive. Still for that read-out and setting: to `CCC(C)Nc1nc(Nc2ccc([N+](=O)[O-])cc2)nc(OC(C(F)(F)F)C(F)(F)F)n1` (configuration not stated) belongs “inactive”.

As a reminder, the EC50 is the concentration giving half of the maximal effect. `CCN(CC)c1nc(Nc2ccc(C(=O)O)cc2)nc(OCC(F)(F)C(F)F)n1`: the EC50 in data set [2] was 2500 nM. With `FC(F)(F)COc1nc(Nc2ccccc2)nc(OCC(F)(F)F)n1`, the result in data set [1] was inactive.

For the compound `CNc1nc(Nc2ccccc2C(F)(F)F)nc(OC(C(F)(F)F)C(F)(F)F)n1`, the result in data set [1] was inactive. Consider `O=[N+]([O-])c1cccc(Nc2nc(OC(C(F)(F)F)C(F)(F)F)nc(OC(C(F)(F)F)C(F)(F)F)n2)c1`, for which the outcome in data set [1] was inactive. Same read-out and setting: to `CC(C)(C)Nc1nc(Nc2ccc(OC(F)(F)Cl)cc2)nc(OCC(F)(F)F)n1` belongs “inactive”. On the same count and under the same terms, the same measure for `COc1nc(Nc2ccc([N+](=O)[O-])cc2)nc(OC)n1`: “inactive”; for `Cc1ccc(Nc2nc(OC(C(F)(F)F)C(F)(F)F)nc(N3CCCCC3)n2)cc1`: “inactive”. With `FC(F)(F)COc1nc(Nc2ccc(OC(F)(F)F)cc2)nc(NC2CC2)n1`, in data set [1], the outcome was inactive.

On to `CCN(CC)c1nc(Nc2ccc3ncoc3c2)nc(OC(C(F)(F)F)C(F)(F)F)n1`, for which the remaining at 1 h, 5 µM in data set [3] is 60%. Consider `CNc1nc(Nc2ccc(C(C)=O)cc2)nc(OC(C(F)(F)F)C(F)(F)F)n1`, for which the outcome in data set [1] was inactive. Still for that read-out and setting: to `CN(C)c1nc(Nc2ccc(OC(F)(F)F)cc2)nc(OCC(F)(F)F)n1` belongs “inactive”. For `CC(C)Nc1nc(Nc2ccc([N+](=O)[O-])cc2)nc(OC(C(F)(F)F)C(F)(F)F)n1`, the result in data set [1] was inactive.

In the case of `CC(=O)c1ccc(Nc2nc(OC(C(F)(F)F)C(F)(F)F)nc(OC(C(F)(F)F)C(F)(F)F)n2)cc1`, the outcome in data set [1] was inactive. Take `Fc1ccc(Nc2nc(OC(C(F)(F)F)C(F)(F)F)nc(N3CCCCC3)n2)cc1`: the result in data set [1] was inactive. On to `CCN(CC)c1nc(Nc2ccc([N+](=O)[O-])cc2)nc(OC(C(F)(F)F)C(F)(F)F)n1`, for which the EC50 in data set [2] amounted to 18000 nM. Consider `FC(F)(F)C(Oc1nc(N2CCCCCC2)nc(N(c2ccccc2)c2ccccc2)n1)C(F)(F)F`, for which, in data set [1], the result was inactive. Take `COc1ccc(Nc2nc(NC3CCCCC3)nc(OC(C(F)(F)F)C(F)(F)F)n2)cc1`: the result in data set [1] was inactive. Turning to `FC(F)(F)C(Oc1nc(Nc2cccnc2)nc(OC(C(F)(F)F)C(F)(F)F)n1)C(F)(F)F`, the result in data set [1] was inactive. Take `CCN(CC)c1nc(Nc2ccc3[nH]ncc3c2)nc(OC(C(F)(F)F)C(F)(F)F)n1`: the EC50 in data set [2] came out at 2800 nM. As for `C=CCNc1nc(Nc2cccc([N+](=O)[O-])c2)nc(OC(C(F)(F)F)C(F)(F)F)n1`, the outcome in data set [1] was Active.

Regarding `FC(F)(F)C(Oc1nc(Nc2ccccc2)nc(OC(C(F)(F)F)C(F)(F)F)n1)C(F)(F)F`, the outcome in data set [1] was inactive. As to `CCN(CC)c1nc(Nc2cccc([N+](=O)[O-])c2)nc(OC(C(F)(F)F)C(F)(F)F)n1`, the EC50 in data set [2] is 200 nM. Take `FC(F)(F)COc1nc(Nc2ccc(OC(F)(F)Cl)cc2)nc(OCC(F)(F)F)n1`: in data set [1], the outcome was inactive. Take `FC(F)(F)C(Oc1nc(Nc2ccc(Cl)cc2)nc(N2CCOCC2)n1)C(F)(F)F`: in data set [1], the outcome was inactive. Same read-out and setting: the same measure for `Cc1ccc(Nc2nc(OC(C(F)(F)F)C(F)(F)F)nc(OC(C(F)(F)F)C(F)(F)F)n2)cc1`: “inactive”; for `O=[N+]([O-])c1ccccc1Nc1nc(OC(C(F)(F)F)C(F)(F)F)nc(OC(C(F)(F)F)C(F)(F)F)n1`: “inactive”; for `O=[N+]([O-])c1ccc(Nc2nc(OC(C(F)(F)F)C(F)(F)F)nc(OC(C(F)(F)F)C(F)(F)F)n2)cc1`: “inactive”. On to `CC(=O)N1CCN(c2nc(Nc3ccccc3C(=O)c3ccccc3)nc(OC(C(F)(F)F)C(F)(F)F)n2)CC1`, for which the result in data set [1] was inactive. With `CCN(CC)c1nc(Nc2cccc(Cl)c2)nc(OC(C(F)(F)F)C(F)(F)F)n1`, the concentration for a half-maximal effect (EC50) in data set [2] is 2800 nM. For `COc1nc(Nc2ccc(OC)c(Cl)c2)nc(OC)n1`, the result in data set [1] was inactive. `Cc1ccccc1Nc1nc(OC(C(F)(F)F)C(F)(F)F)nc(OC(C(F)(F)F)C(F)(F)F)n1`: the outcome in data set [1] was inactive.

`CNc1nc(Nc2ccc([N+](=O)[O-])cc2)nc(OCC(F)(F)C(F)F)n1`: the result in data set [1] was Active. Consider `CCN(CC)c1nc(Nc2ccccc2)nc(OC(C(F)(F)F)C(F)(F)F)n1`, for which the result in data set [4] and in data set [1] was Active. In addition, the remaining at […], 5 µM in data set [5] was under 40%.
